MrgX1 antagonist = blocks BAM8-22 activation of human MrgX1 receptor; Q96LB2; B-score at 10 µM; MRGX1-HEK293 calcium flux, Fluo-4, BAM8-22 antagonism; hits give low values; 310,000 compounds, 1.3% hits;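 active means calcium-response B-score plate-corrected more than 3 library SD below zero, starting fluorescence within 5 deviations, no agonist response on first addition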;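 further: peak minus trough fluorescence over baseline after final BAM8-22 challenge near maximal dose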
Target sequence (Q96LB2 whole entry, looked up): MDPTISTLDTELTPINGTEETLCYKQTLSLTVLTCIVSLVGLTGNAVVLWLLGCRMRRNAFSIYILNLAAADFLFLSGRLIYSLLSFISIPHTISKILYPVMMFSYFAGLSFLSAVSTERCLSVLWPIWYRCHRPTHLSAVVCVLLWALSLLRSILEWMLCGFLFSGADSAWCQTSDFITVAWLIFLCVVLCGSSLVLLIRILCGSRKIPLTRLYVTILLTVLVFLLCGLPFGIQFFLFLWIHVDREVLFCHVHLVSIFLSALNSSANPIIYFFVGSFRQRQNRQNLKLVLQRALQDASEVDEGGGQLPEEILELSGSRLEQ
RGS4 block = human RGS4 inhibition; P49798; HEK293 M3R/RGS4 inducible, Fluo-4 calcium flux; hits give high values; triggered by carbachol at its EC20; B-score at 10 µM; 310,000 compounds, 0.45% hits; AID 463165;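 active means B-score, a plate-corrected calcium signal, over three deviations above library mean, with baseline fluorescence within five deviations of library mean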;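 further: RGS4 expression induced by doxycycline in cells with stable M3 receptor; B-score is computed from the integrated fluorescence ratio over baseline after carbachol; higher B-score means a larger calcium signal and so more RGS4 inhibition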
Target sequence (P49798 whole entry, looked up): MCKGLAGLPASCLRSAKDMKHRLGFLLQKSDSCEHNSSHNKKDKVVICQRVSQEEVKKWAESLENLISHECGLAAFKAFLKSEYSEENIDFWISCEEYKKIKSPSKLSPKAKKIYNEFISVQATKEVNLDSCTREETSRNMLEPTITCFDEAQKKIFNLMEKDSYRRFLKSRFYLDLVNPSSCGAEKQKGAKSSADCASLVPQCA
Lipid droplet = hepatic lipid droplet formation modulation; AML12 mouse hepatocytes, oleate lipid droplets, BODIPY imaging; inhibition, % at 6.5 µM; 240,000 compounds, 0.4% hits; AID 1656;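 active means lipid droplet intensity inhibited by at least 50%, with more than 500 cells counted; inconclusive means wells with under 300 cells, treated as cytotoxic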
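Assay system: AML12 hepatocytes (mouse); Probe or stimulus: oleic acid at 100 µM to induce lipid droplet formation; Dosing: compound at 6.5 µM only; Schedule: compound with oleate, overnight; Detection: fluorescence imaging, 20x objective, two fields per well; Measure: % inhibition of lipid droplet signal.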
MrgX1 PAM = allosterically activates human MrgX1 receptor signaling; Q96LB2; MrgX1-HEK293, Fluo-4 calcium flux, FDSS; hits give high values; B-score at 10 µM; 310,000 compounds, 0.63% hits; AID 588675;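 active means plate-corrected calcium response at least 3 library SD above typical, normal starting fluorescence, not activating the receptor alone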;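 further: compound read alongside a low EC10 to EC30 dose of BAM8-22 agonist; peak minus trough fluorescence over baseline measured at the second addition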
RGS4 act = RGS4 potentiation or activation | B-score at 10 µM | 310,000 compounds, 0.92% hits | HEK293 M3R/inducible RGS4, carbachol calcium flux Fluo4; hits give low values;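 active means B-score of the integrated calcium signal more than 4 SD below the library mean, with starting fluorescence not abnormally high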;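 further: negative B-score means reduced calcium response which marks RGS4 activation or potentiation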
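Also added: carbachol at ECmax as muscarinic agonist stimulus; Assay system: HEK293 cells with stable M3R and inducible RGS4; Timing: overnight RGS4 induction, 30 min dye load 37 °C, 20 min compound RT; Measured by: Fluo4-AM (2 µM) calcium-flux fluorescence, kinetic read.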
MrgX1 agonist = activates human MrgX1 receptor signaling | MrgX1-HEK293 cells, Fluo-4 calcium fluorescence, agonist mode; hits give high values | B-score at 10 µM | 310,000 compounds, 0.44% hits | AID 588627;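 active means calcium response B-score plate-corrected fluorescence ratio at least 3 library SD, with starting fluorescence B-score inside 5 SD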
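System: HEK293 cells stably expressing human MrgX1 receptor; Dosing: test compound in the initial addition of three; Schedule: overnight plating, then 30 min 37 °C plus 30 min room-temperature dye loading; Detection: kinetic calcium dye fluorescence, Fluo-4 NW; Controls: per-plate positive and negative controls for Z′ factor.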
Lipid drop inh = confirmation of inhibitors of hepatic lipid droplet formation. inhibition, % at 5.2 µM. shares compounds with Lipid droplet. AML12 mouse hepatocytes, BODIPY lipid droplet imaging; droplets induced with 100 µM oleic acid. 870 compounds, 65% hits;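 active means inhibition of lipid droplet metric at least 50%, with more than 300 cells in each of four replicates; inconclusive means wells under 300 cells, flagged as toxic or low count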;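 further: plate controls were DMSO with oleic acid for no effect and 5 µM Triacsin-C for full effect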
AML12 tox img = toxic to AML12 mouse hepatocytes in counter-screen. DAPI nuclear morphology cytotoxicity imaging; hits give high values; cells fed 100 µM oleate overnight. 870 compounds, 3% hits. shares compounds with Lipid droplet. AID 463200. z-score at 5 µM; in the data active means z-score above about 6.3;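 further: compound exposure lasted overnight at 37 °C before fixation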
RGS4 act valid = RGS4 activation, validation assay; HEK293 M3R/RGS4 inducible, carbachol calcium flux Fluo4; 1,100 compounds, 89% hits; inhibition, % at 10 µM; shares compounds with RGS4 act; AID 602282;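 active means inhibition above 3 SD of the buffer control wells, cut at about 41% in these data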;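 further: signal is the integrated peak-minus-minimum Fluo4 fluorescence over baseline ratio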
M3R Ca counter = counter-screen for RGS4 activators: effect in non-induced cells; inhibition, % at 10 µM; shares compounds with RGS4 act; 1,100 compounds, 82% hits; HEK293 M3R non-induced RGS4, Fluo4 calcium flux; after carbachol challenge at its EC90;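 active means inhibition exceeding 3 SD of buffer-only control wells, cut at about 26% in these data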;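 further: percent drop in integrated peak-minus-baseline over baseline Fluo4 ratio after carbachol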
An asterisk follows results filed as active; i = inactive; ? = inconclusive; / = no result shown. This is a sample that favours compounds with a hit; in the whole collection about 3.8% have one here.

SMILES | MrgX1 antagonist | RGS4 block | Lipid droplet | MrgX1 PAM | RGS4 act | MrgX1 agonist | RGS4 act valid | M3R Ca counter | others
COC(=O)C1CN(C#N)N(c2ccc(Cl)cc2)C12c1ccccc1-c1ccccc12 (centres undefined) | i | i | 131* | i | i | i | / | / | Lipid drop inh=?;AML12 tox img=36*
O=C(CN1CCOCC1)c1ccc2cc[nH]c2c1 | i | i | 1 | i | i | i | / | /
COc1ccc(C(=O)C2CCCN(C3CSCCSC3)C2)c(OC)c1 (centres undefined) | i | i | -26 | i | -7.7* | i | 45* | 84*
O=C1NC(=O)N(c2ccccc2)C(=O)/C1=C/C=C/c1ccco1 | i | i | -4 | i | i | i | / | /
CN1CC=C(/C=C/c2ccc(-c3ccccc3)cc2)CC1 | i | i | -15 | i | -8.7* | i | 66* | 31*
Cc1cc(Oc2cc(NN3CCCCC3)c([N+](=O)[O-])cc2[N+](=O)[O-])ccc1[N+](=O)[O-] | i | i | 15 | i | i | i | / | /
Cc1cc(OCC(=O)N2CCC(C(N)=O)CC2)c2c3c(c(=O)oc2c1)CCCC3 | i | i | -14 | i | i | i | / | /
COC(=O)c1ccc(COc2cc(C)cc3oc(=O)c4c(c23)CCCC4)o1 | i | i | / | i | -11* | i | 79* | 46*
CCN(CC)CCCOC(=O)C(OC)(c1ccccc1)c1ccccc1 | i | i | 18 | i | -11* | i | 91* | 86*
CCC[N+]12CCC(CC1)C(C(O)(c1ccccc1)c1ccccc1)C2 (centres undefined) | i | i | -1 | i | i | i | / | /
CCN1CCN(S(=O)(=O)c2ccc(Cl)c(C(=O)Nc3ccc(C(=O)N(CC)CC)cc3)c2)CC1 | i | i | -2 | i | i | i | / | /
O=C(CN1CC(c2ccccc2)CC1=O)Nc1cccc(F)c1 (centres undefined) | i | i | 0 | i | i | i | / | /
CCn1ccnc1CN1CCCC(C(=O)c2cccc(C(F)(F)F)c2)C1 (centres undefined) | i | i | -6 | i | -9.9* | i | 93* | 87*
CC(=O)N1CCC(N2CCCC(C(=O)c3cccc(Cl)c3)C2)CC1 (centres undefined) | i | i | -4 | i | -10* | i | 80* | 84*
CC(Cc1ccccc1Sc1ccc(O)cc1)N(C)C (centres undefined) | i | i | 6 | i | -9.2* | i | 95* | 94*
CN1/C(=C\C=C\C2=[N+](C)c3ccc4ccccc4c3C2(C)C)C(C)(C)c2ccccc21 | i | / | / | i | / | i | / | /
CCN1C[C@@]2(COC)C3[C@@H](OC)[C@H]4[C@@H]1[C@@]3(C1C[C@@]3(O)[C@H](OC(=O)c5ccccc5)C1[C@]4(OC(C)=O)[C@@H](O)[C@H]3OC)[C@@H](OC)C[C@H]2O (some centres undefined) | i | i | / | i | i | i | / | /
CCOC(=O)C1(CCc2ccccc2)CCN(Cc2cccc3cnccc23)CC1 | i | i | -7 | i | -11* | i | 89* | 59*
c1ccc2c(c1)Sc1ccccc1N2CC1CN2CCC1CC2 (centres undefined) | i | i | 38 | i | i | i | / | /
O=c1[nH]c(=S)n(-c2ccc(Cl)cc2)c(O)c1/C=N/N1CCOCC1 | i | i | 2 | i | i | i | / | /
CCN(CC)S(=O)(=O)c1cc(NC(=O)C(C)N2CC=C(c3ccccc3)CC2)ccc1C (centres undefined) | i | i | -13 | i | -7.6* | i | 79* | 35*
CC(N)Cc1ccccc1Sc1ccc(O)cc1 (centres undefined) | i | i | / | i | i | i | / | /
COc1ccc(C(=O)C2CCCN(C3CSCCSC3)C2)c(C)c1 (centres undefined) | i | i | -2 | i | -8.8* | i | 86* | 44*
CSc1ccc(C(=O)C2CCCN(Cc3cccnc3)C2)cc1 (centres undefined) | i | i | -13 | i | -8.5* | i | 68* | 26*
Oc1ccc2c3c1O[C@H]1c4oc5ccccc5c4C[C@@]4(O)[C@@H](C2)N(CC2CC2)CC[C@]314 | i | i | 0 | i | i | i | / | /
Cc1cc(OCC(=O)O)c2c3c(c(=O)oc2c1)CCCC3 | i | i | 23 | i | i | i | / | /
OC(c1cccc(Cl)c1)(c1cccc(Cl)c1)C1CN2CCC1CC2 (centres undefined) | i | i | -45 | i | -14* | i | 93* | 93*
CCOP(=S)(NN(Cc1ccccc1)C(=O)c1ccccc1)OCC | i | i | -53 | i | -14* | i | 0 | 0
CN1C2c3ccccc3C3C4c5ccccc5C(C31)C(C2[N+](=O)[O-])N4C (centres undefined) | i | i | -10 | i | i | i | / | /
CC1CCC/C=C/C2CC(O)CC2C(O)/C=C/C(=O)O1 (centres undefined) | i | i | 110* | i | i | i | / | / | Lipid drop inh=114*;AML12 tox img=17*

Screening results deposited in PubChem by several laboratories.
